Results collected from several papers.
Compare with care: the assays were run in different laboratories.
Target: Vascular endothelial growth factor receptor 2 (KDR, Homo sapiens, UniProt P35968)

SMILES	test	conditions	quantity	result
CNC(=O)c1c(C)oc2cc(Oc3ncnc4cc(OC)c(OC)cc34)ccc12	enzyme activity, inhibitor	0.1 µM	inhibition	89.9%
Cc1[nH]c(/C=C2\C(=O)Nc3ccc(F)cc32)c(C)c1C(=O)N[C@H]1CCN(C(=O)N(C)C)C1	enzyme activity, inhibitor	1 µM	remaining activity	9%
CC(=O)Nc1c(C(C)=O)c(=O)n(C)c2nc(-c3ccc(Cl)cc3Cl)c(-c3ccc(Cl)cc3)cc12	cell-free assay, competition with immobilised ligand	1 µM	remaining binding	94%
COc1ccc(NC(=O)c2c(Nc3ccccc3)sc(C(=O)NN=Cc3cc(OC)c(OC)c(OC)c3)c2NC(C)=O)cc1	enzyme activity, inhibitor	10 nM	remaining activity	100%
Cc1ccc(C(=O)Nc2ccc(CN3CCN(C)CC3)c(C(F)(F)F)c2)cc1C#Cc1cnc2cccnn12	cell-free assay	23.5 nM	remaining signal	15%
N#CCCc1ccc2c(c1)-c1[nH]c3ccc([N+](=O)[O-])cc3c1CC(=O)N2	cell-free assay	0.5 µM	remaining signal	75.5%
CN(C)C1CCN(CC#Cc2nn(C3CCCC3)c3nc(NCc4ccccc4)ncc23)C1 (centres unmarked)	enzyme activity, inhibitor, FRET	10 µM	inhibition	56%
CC(=O)N1CCC(c2ccc(C(=O)NC3=NCCN3)cc2C(F)(F)F)CC1	cell-free assay, competition with immobilised ligand	1 µM	remaining binding	80%
COc1ccc(NC(=O)c2c(Nc3ccccc3)sc(C(=O)NN=Cc3ccc(OC)c(O)c3)c2NC(C)=O)cc1	enzyme activity, inhibitor	10 µM	remaining activity	46.1%
O=C1Cc2c([nH]c3ccc(Br)cc23)-c2ccccc2N1	cell-free assay	0.5 µM	remaining signal	98.1%
Cc1c[nH]c2nccc(Oc3c(F)cc(Nc4cc(Cl)nc(N)n4)cc3F)c12	cell-free assay, competition with immobilised ligand	0.1 µM	remaining binding	81%
COc1ccc(NC(=O)c2c(Nc3ccccc3)sc(C#N)c2NC(=O)CNc2ccc(Br)cc2)cc1	enzyme activity, inhibitor	10 nM	remaining activity	93%
Cc1ccc(NC(=O)c2ccc(C)c(C(F)(F)F)c2)cc1C#Cc1nn(C2CCC(O)CC2)c2ncnc(N)c12 (centres unmarked)	cell-free assay	10 µM	remaining signal	2%
COc1ccc(NC(=O)c2c(Nc3ccccc3)sc(C#N)c2NC(=O)CNc2ccc(Cl)cc2)cc1	enzyme activity, inhibitor	10 µM	remaining activity	29.6%
Cn1nc(C(=O)NCc2ccc(C(=O)O)cc2)cc1-c1ccc2[nH]ccc2c1	cell-free assay, competition with immobilised ligand	0.1 µM	remaining binding	85%
COc1ccc(C=NNC(=O)c2sc(Nc3ccccc3)c(C(=O)Nc3ccc(OC)cc3)c2NC(C)=O)cc1	enzyme activity, inhibitor	100 µM	remaining activity	35.1%
CNc1cccc2cc(C(=O)Nc3ccc(C(=O)O)cc3)c(=O)[nH]c12	enzyme activity, inhibitor	10 µM	inhibition	4.8%
